In general, IC50 refers to the concentration that gives 50% inhibition. Low readings indicate higher potency, high ones lower potency. As usually defined, the ED50 is the dose that gives a 50% effect, or the effect in half of the subjects. A low value points to greater potency.

Assay [1] has as its system Rattus norvegicus. The assay can be described thus: Minimally effective dose(MED) (mg/kg body weight) at which a significant increase in EPO activity was observed in rats. It counts as functional. To be noted: read-out: MED. The procedure, abridged:
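Uterine eosinophil peroxidase (EPO) activity was measured in the 4-day ovariectomized rat assay. […] Activity at the MED is given as Vmax ± standard error.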

The target in assay [2] is T1, Estrogen receptor (Rattus norvegicus) (UniProt P06211+Q62986).
Assay [3] relates to Rattus norvegicus. Put plainly: Percent decrease in serum cholesterol relative to OVX controls, at 0.01 mg/Kg compound dose. It counts as functional. The procedure, abridged:
(§1)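 Ovariectomized rats were dosed daily for 4 days, and serum cholesterol was measured. Values are mean percent decrease relative to OVX controls ± SEM, n ≥ 5 per group, with significance at p ≤ 0.05. ED50 is the dose reducing serum cholesterol by 50% relative to OVX controls.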

Assay [4] relates to Rattus norvegicus. Put plainly: Percent decrease in serum cholesterol relative to OVX controls, at 1.0 mg/Kg compound dose. The class given is functional. The procedure, abridged:
as §1

Assay [5] concerns MCF7. Put plainly: Inhibition of estrogen-stimulated MCF-7 cell proliferation. It counts as functional, cell-based. The conditions noted are these: Homo sapiens. The procedure, abridged:
(§2)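 MCF-7 breast tumor cells were stimulated to proliferate with 10⁻¹¹ M 17β-estradiol, with test compound added to measure inhibition of that proliferation. IC50 was derived from the inhibition.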

For assay [6], the species on record is Rattus norvegicus. The assay can be described thus: Dose required to reduce serum cholesterol by 50% relative to ovariectomized (OVX) controls. It counts as functional. The procedure, abridged:
as §1

Assay [7] concerns the target T1, Estrogen receptor (Rattus norvegicus). Put plainly: Minimally effective dose(MED) (mg/kg body weight) at which a statistically significant (p<= 0.05) increase in uterine weight/body weight was observed. The class given is functional, organism-based. The procedure, abridged: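 A 4-day ovariectomized rat assay with daily dosing. Uterine weight/body weight was compared with OVX controls. The MED is the lowest dose (mg/kg) giving a significant increase (p ≤ 0.05). Activity at the MED is given as percent increase over OVX controls ± standard error.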

The test system of assay [8] is MCF7. The assay can be described thus: Inhibition of estrogen-stimulated MCF-7 cell proliferation; not active. The class given is functional, cell-based, Homo sapiens. The procedure, abridged:
as §2

On to `O=C1CCCN1CCOc1ccc(C2Oc3cc(O)ccc3-c3sc4cc(O)ccc4c32)cc1` (configuration not stated), for which the minimal effective dose in the assay with Rattus norvegicus [1] was over 3 mg/kg. This compound gave an MED in assay [2] of 3 mg/kg. For the same compound, the figures for the Decrease in the assay on Rattus norvegicus [3] and with Rattus norvegicus [4] were -15.2% and 4.4%, respectively. In the assay with MCF7 [5], this compound had an IC50 of 9 nM.

The compound `Oc1ccc2c(c1)OC(c1ccc(OCCN3CCCCC3)cc1)c1c-2ccc2cc(O)ccc12` (configuration not stated) registered an ED50 in the assay listed under Rattus norvegicus [6] of 0.02 mg/kg. In assay [7], this compound gave an MED of over 10 mg/kg. Also, the minimal effective dose in the assay with Rattus norvegicus [1] was over 10 mg/kg. Besides, the Decrease was 57.2% with Rattus norvegicus [3] and 65.7% in the assay on Rattus norvegicus [4]. The IC50 in the assay with MCF7 [5] was determined as 0.4 nM.

With `O=C(c1ccc(OCCN2CCCCC2)cc1)c1c(-c2ccc(O)cc2)sc2cc(O)ccc12` [RALOXIFENE], the 50% effect level in the assay filed under Rattus norvegicus [6] (ED50) was put at a dose of […]. The minimal effective dose in the assay with Rattus norvegicus [1] was over 10 mg/kg. Besides, the Decrease in the assay on Rattus norvegicus [3] turned out to be 44.9%. The compound also displayed an IC50 with MCF7 [5] of […].

`CC/C(=C(\c1ccccc1)c1ccc(OCCN(C)C)cc1)c1ccccc1` [TAMOXIFEN]: the ED50 in the assay filed under Rattus norvegicus [6] was 0.2 mg/kg. Also, the minimal effective dose in the assay with Rattus norvegicus [1] amounted to 0.1 mg/kg. For the same compound, the Decrease with Rattus norvegicus [3] was found to be 39.2%; in the assay on Rattus norvegicus [4] it was 71.1%.

In the case of `Oc1ccc2c(c1)OC(c1ccc(OCCN3CCCCC3)cc1)c1c-2sc2cc(O)ccc12` (configuration not stated), in the assay listed under Rattus norvegicus [6], the ED50 amounted to 0.15 mg/kg. For the same compound, in the assay on Rattus norvegicus [1], the minimal effective dose was over 10 mg/kg. The MED in assay [2] was over 10 mg/kg. Moreover, the results for the Decrease in the assay with Rattus norvegicus [3] and in the assay on Rattus norvegicus [4] were 62.2% and 47.6%, respectively. This compound also yielded an IC50 in the assay with MCF7 [5] of 0.2 nM.

For `Oc1ccc2c(c1)OC(c1ccc(OCCN3CCOCC3)cc1)c1c-2sc2cc(O)ccc12` (configuration not stated), in the assay filed under Rattus norvegicus [6], the ED50 is over 10 mg/kg. Moreover, the minimal effective dose with Rattus norvegicus [1] turned out to be 1 mg/kg. Moreover, in assay [2], the MED is 1 mg/kg. For the same compound, the values for the Decrease with Rattus norvegicus [3] and in the assay on Rattus norvegicus [4] were -48.7% and 14.3%, respectively. This compound also registered an IC50 in the assay with MCF7 [5] of 6 nM.

`CC/C(=C(\c1ccc(O)cc1)c1ccc(OCCN(C)C)cc1)c1ccccc1` had an IC50 in the assay on MCF7 [5] of […].

For `Oc1ccc2c(c1)OC(c1ccc(OCCN3CCCCC3)cc1)c1c-2sc2ccccc12` (configuration not stated), the ED50 in the assay filed under Rattus norvegicus [6] is 0.5 mg/kg. The minimal effective dose with Rattus norvegicus [1] was over 10 mg/kg. For the same compound, the MED in assay [2] was over 10 mg/kg. The Decrease with Rattus norvegicus [3] is 46.5%; in the assay on Rattus norvegicus [4] it was 53.7%. Moreover, in the assay with MCF7 [5], the IC50 turned out to be 20 nM.

In turn, `c1ccc2c(c1)OC(c1ccc(OCCN3CCCCC3)cc1)c1c-2sc2ccccc12` (configuration not stated) yielded an ED50 in the assay listed under Rattus norvegicus [6] of 0.7 mg/kg. The minimal effective dose in the assay with Rattus norvegicus [1] was over 10 mg/kg. Moreover, the MED in assay [2] is 0.1 mg/kg. Also, the Decrease in the assay on Rattus norvegicus [3] came to 39.8%. This compound registered an IC50 in the assay with MCF7 [5] of 80 nM.

With `Oc1ccc2c(c1)OC(c1ccc(OCCN3CCCCC3)cc1)c1c-2oc2cc(O)ccc12` (configuration not stated), the ED50 in the assay listed under Rattus norvegicus [6] was over 10 mg/kg. Besides, the minimal effective dose in the assay with Rattus norvegicus [1] is over 10 mg/kg. The compound also yielded an MED in assay [2] of over 10 mg/kg. For the same compound, in the assay with Rattus norvegicus [3], the Decrease came to 17.4%. This compound also returned an IC50 with MCF7 [5] of 0.7 nM.

In the assay filed under Rattus norvegicus [6], `Oc1ccc2c(c1)OC(c1ccc(OCCN3CCCC3)cc1)c1c-2sc2cc(O)ccc12` (configuration not stated) returned an ED50 of 0.2 mg/kg. In the assay on Rattus norvegicus [1], the minimal effective dose was over 1 mg/kg. This compound came in with an MED in assay [2] of 0.1 mg/kg. Also, the Decrease in the assay with Rattus norvegicus [3] is reported as 38.5%; with Rattus norvegicus [4], 68%. In the assay with MCF7 [5], the midpoint of inhibition, the IC50, lay at 0.6 nM.

Compound `COc1ccc2c(c1)OC(c1ccc(OCCN3CCCCC3)cc1)c1c-2sc2cc(OC)ccc12` (configuration not stated) came in with an IC50 in the assay on MCF7 [5] of 100 nM.

In the case of `Oc1ccc2c3c(sc2c1)-c1ccccc1OC3c1ccc(OCCN2CCCCC2)cc1` (configuration not stated), in the assay listed under Rattus norvegicus [6], it took a dose of 1 mg/kg to reach the 50% effect level (ED50). For the same compound, in the assay on Rattus norvegicus [1], the minimal effective dose is over 10 mg/kg. The same compound registered an MED in assay [2] of over 10 mg/kg. For the same compound, the results for the Decrease in the assay with Rattus norvegicus [3] and with Rattus norvegicus [4] were 25.4% and 51.5%, respectively. Moreover, the IC50 in the assay with MCF7 [5] came to 6 nM.

Regarding `CN(C)CCOc1ccc(C2Oc3cc(O)ccc3-c3sc4cc(O)ccc4c32)cc1` (configuration not stated), the 50% effect level in the assay filed under Rattus norvegicus [6] (ED50) was put at a dose of 0.5 mg/kg. Further, the minimal effective dose in the assay with Rattus norvegicus [1] turned out to be 0.1 mg/kg. The compound further showed an MED in assay [2] of 0.1 mg/kg. Also, the Decrease amounted to 40.1% in the assay with Rattus norvegicus [3] and 54.7% in the assay with Rattus norvegicus [4]. Further, the IC50 in the assay on MCF7 [5] was 2 nM.

In the assay filed under Rattus norvegicus [6], `CCN(CC)CCOc1ccc(C2Oc3cc(O)ccc3-c3sc4cc(O)ccc4c32)cc1` (configuration not stated) showed an ED50 of over 10 mg/kg. Further, the minimal effective dose with Rattus norvegicus [1] was 0.1 mg/kg. For the same compound, the MED in assay [2] was found to be 0.1 mg/kg. Moreover, the Decrease was determined as 20.6% in the assay on Rattus norvegicus [3] and 38.7% in the assay with Rattus norvegicus [4]. The same compound had an IC50 with MCF7 [5] of 8 nM.

Turning to `C#C[C@]1(O)CC[C@H]2[C@@H]3CCc4cc(O)ccc4[C@H]3CC[C@@]21C` [ETHINYL ESTRADIOL], the ED50 in the assay listed under Rattus norvegicus [6] came to 0.005 mg/kg. Besides, the IC50 entry in the assay with MCF7 [8] is on record as “Not Active”. In addition, the minimal effective dose in the assay on Rattus norvegicus [1] stood at 0.1 mg/kg. Also, in the assay on Rattus norvegicus [3], the Decrease came to 57.1%.

The record behind these values is ChEMBL document CHEMBL1131328 (J Med Chem, 1998).
